“And” between values parts separate entries of the source, which are not always exact repeats. Equal values may be shown once.
System: Fibroblast
Assay: Multiplex assay against human fibroblast
Type: toxicity, cell-based
Outline: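 Per cents of healthy-nucleus cells form the tubulin, mitochondrial-mass and membrane-permeability phenotype values. Live cells were stained at seeding with Hoechst33342, BioTracker Green Microtubule Cytoskeleton Dye, MitoTracker Red and Annexin V Alexa Fluor 680. After compound addition they were imaged on a CQ1 microscope at 37°C and 5% CO2, and CellPathfinder machine-learning gating split them into Hoechst high-intensity objects or normal cells, normal cells into healthy, pyknosed or fragmented nuclei, and pyknosed cells into mitotic or apoptotic.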

[1] = 12 h, 1 µM, compound concentration 1 uM
[2] = 12 h, 10 µM, compound concentration 10 uM
[3] = 24 h, 1 µM, compound concentration 1 uM
[4] = 24 h, 10 µM, compound concentration 10 uM
[5] = 48 h, 1 µM, compound concentration 1 uM
[6] = 48 h, 10 µM, compound concentration 10 uM

## Cc1ccc(-c2ccc(F)cc2COc2ccc(CCC(=O)O)cc2)cc1
[1]
  Population Apoptotic (%): 42% and 37%
  Population Fragmented Nuclei (%): 13% and 23%
  Population Healthy Nuclei (%): 64% and 45%
  Population Mitotic Cells (%): 57% and 62%
  Population Normal (%): 99% and 93%
  Population Pyknosed Nuclei (%): 21% and 30%
  Population Tubulin-Different-Phenotype (%): 26%
  Total Cell Count: 131 and 148
[2]
  Population Apoptotic (%): 19% and 31%
  Population Fragmented Nuclei (%): 15% and 23%
  Population Healthy Nuclei (%): 67% and 51%
  Population Mitotic Cells (%): 80% and 68%
  Population Normal (%): 99% and 93%
  Population Pyknosed Nuclei (%): 16% and 25%
  Population Tubulin-Different-Phenotype (%): 23% and 38%
  Total Cell Count: 125 and 136
[3]
  Population Apoptotic (%): 38% and 62%
  Population Fragmented Nuclei (%): 16% and 25%
  Population Healthy Nuclei (%): 67% and 46%
  Population Mitotic Cells (%): 61% and 37%
  Population Normal (%): 97% and 95%
  Population Pyknosed Nuclei (%): 15% and 27%
  Population Tubulin-Different-Phenotype (%): 23% and 33%
  Total Cell Count: 136 and 139
[4]
  Population Apoptotic (%): 47% and 46%
  Population Fragmented Nuclei (%): 9% and 26%
  Population Healthy Nuclei (%): 75% and 53%
  Population Mitotic Cells (%): 52% and 53%
  Population Normal (%): 98% and 92%
  Population Pyknosed Nuclei (%): 15% and 20%
  Population Tubulin-Different-Phenotype (%): 20% and 55%
  Total Cell Count: 127 and 136
[5]
  Population Apoptotic (%): 56% and 69%
  Population Fragmented Nuclei (%): 21% and 29%
  Population Healthy Nuclei (%): 62% and 55%
  Population Mitotic Cells (%): 43% and 30%
  Population Normal (%): 96%
  Population Pyknosed Nuclei (%): 15%
  Population Tubulin-Different-Phenotype (%): 24% and 46%
  Total Cell Count: 150 and 155
[6]
  Population Apoptotic (%): 72% and 48%
  Population Fragmented Nuclei (%): 11% and 30%
  Population Healthy Nuclei (%): 78% and 45%
  Population Mitotic Cells (%): 27% and 51%
  Population Normal (%): 96% and 92%
  Population Pyknosed Nuclei (%): 9% and 23%
  Total Cell Count: 121 and 140

## O=C(Nc1cc(-c2ccccc2)nn1-c1ccccc1F)c1ccc([N+](=O)[O-])cc1
[1]
  Population Apoptotic (%): 28% and 32%
  Population Fragmented Nuclei (%): 17% and 19%
  Population Healthy Nuclei (%): 71% and 55%
  Population Hoechst High Intensity Objects (%): 2% and 8%
  Population Membrane Permeable-Phenotype (%): 1% and 4%
  Population Mitochondria Different-Phenotype (%): 1% and 9%
  Population Mitotic Cells (%): 71% and 67%
  Population Normal (%): 97% and 91%
  Population Pyknosed Nuclei (%): 10% and 25%
  Population Tubulin-Different-Phenotype (%): 22% and 53%
  Total Cell Count: 138 and 160
[2]
  Population Apoptotic (%): 28% and 45%
  Population Fragmented Nuclei (%): 10% and 25%
  Population Healthy Nuclei (%): 66% and 47%
  Population Hoechst High Intensity Objects (%): 2% and 6%
  Population Membrane Permeable-Phenotype (%): 1% and 6%
  Population Mitochondria Different-Phenotype (%): 4% and 3%
  Population Mitotic Cells (%): 71% and 54%
  Population Normal (%): 97% and 93%
  Population Pyknosed Nuclei (%): 22% and 26%
  Population Tubulin-Different-Phenotype (%): 48% and 77%
  Total Cell Count: 170 and 149
[3]
  Population Apoptotic (%): 53% and 50%
  Population Fragmented Nuclei (%): 16% and 25%
  Population Healthy Nuclei (%): 74% and 53%
  Population Hoechst High Intensity Objects (%): 2% and 7%
  Population Membrane Permeable-Phenotype (%): 0% and 6%
  Population Mitochondria Different-Phenotype (%): 0% and 2%
  Population Mitotic Cells (%): 46% and 50%
  Population Normal (%): 97% and 92%
  Population Pyknosed Nuclei (%): 9% and 20%
  Population Tubulin-Different-Phenotype (%): 18% and 52%
  Total Cell Count: 135 and 156
[4]
  Population Apoptotic (%): 26% and 28%
  Population Healthy Nuclei (%): 76% and 53%
  Population Hoechst High Intensity Objects (%): 4% and 6%
  Population Membrane Permeable-Phenotype (%): 1% and 9%
  Population Mitochondria Different-Phenotype (%): 7% and 1%
  Population Mitotic Cells (%): 73% and 72%
  Population Normal (%): 95% and 93%
  Population Pyknosed Nuclei (%): 16% and 18%
  Population Tubulin-Different-Phenotype (%): 49% and 69%
  Total Cell Count: 163 and 147
[5]
  Population Apoptotic (%): 54% and 55%
  Population Fragmented Nuclei (%): 23% and 30%
  Population Healthy Nuclei (%): 67% and 53%
  Population Hoechst High Intensity Objects (%): 7%
  Population Membrane Permeable-Phenotype (%): 1% and 5%
  Population Mitochondria Different-Phenotype (%): 0% and 4%
  Population Mitotic Cells (%): 45% and 44%
  Population Normal (%): 92%
  Population Pyknosed Nuclei (%): 8% and 15%
  Population Tubulin-Different-Phenotype (%): 18% and 54%
  Total Cell Count: 145 and 183
[6]
  Population Apoptotic (%): 66% and 52%
  Population Fragmented Nuclei (%): 16% and 31%
  Population Healthy Nuclei (%): 70% and 54%
  Population Hoechst High Intensity Objects (%): 7% and 5%
  Population Membrane Permeable-Phenotype (%): 3% and 6%
  Population Mitochondria Different-Phenotype (%): 3%
  Population Mitotic Cells (%): 33% and 47%
  Population Normal (%): 92% and 94%
  Population Pyknosed Nuclei (%): 12% and 14%
  Population Tubulin-Different-Phenotype (%): 55% and 66%
  Total Cell Count: 160 and 153

## CN1CCN(c2cc(-c3ccccc3)nc(N)n2)CC1
[1]
  Population Apoptotic (%): 47% and 37%
  Population Fragmented Nuclei (%): 15% and 28%
  Population Healthy Nuclei (%): 68% and 45%
  Population Hoechst High Intensity Objects (%): 2% and 5%
  Population Membrane Permeable-Phenotype (%): 1% and 11%
  Population Mitochondria Different-Phenotype (%): 10% and 11%
  Population Mitotic Cells (%): 52% and 62%
  Population Normal (%): 97% and 94%
  Population Pyknosed Nuclei (%): 15% and 26%
  Population Tubulin-Different-Phenotype (%): 25% and 66%
  Total Cell Count: 135 and 97
[2]
  Population Apoptotic (%): 48% and 36%
  Population Fragmented Nuclei (%): 16% and 40%
  Population Healthy Nuclei (%): 67% and 36%
  Population Hoechst High Intensity Objects (%): 2% and 7%
  Population Membrane Permeable-Phenotype (%): 0% and 10%
  Population Mitochondria Different-Phenotype (%): 6% and 12%
  Population Mitotic Cells (%): 51% and 64%
  Population Normal (%): 97% and 92%
  Population Pyknosed Nuclei (%): 15% and 22%
  Population Tubulin-Different-Phenotype (%): 44% and 67%
  Total Cell Count: 216 and 118
[3]
  Population Apoptotic (%): 75% and 47%
  Population Fragmented Nuclei (%): 17% and 36%
  Population Healthy Nuclei (%): 65% and 44%
  Population Hoechst High Intensity Objects (%): 2%
  Population Membrane Permeable-Phenotype (%): 1% and 8%
  Population Mitochondria Different-Phenotype (%): 3% and 8%
  Population Mitotic Cells (%): 25% and 52%
  Population Normal (%): 97%
  Population Pyknosed Nuclei (%): 16% and 18%
  Population Tubulin-Different-Phenotype (%): 19% and 50%
  Total Cell Count: 145 and 106
[4]
  Population Apoptotic (%): 41% and 29%
  Population Fragmented Nuclei (%): 12% and 33%
  Population Healthy Nuclei (%): 70% and 43%
  Population Hoechst High Intensity Objects (%): 2%
  Population Membrane Permeable-Phenotype (%): 1% and 4%
  Population Mitochondria Different-Phenotype (%): 6%
  Population Mitotic Cells (%): 58% and 70%
  Population Normal (%): 97%
  Population Pyknosed Nuclei (%): 17% and 23%
  Population Tubulin-Different-Phenotype (%): 41% and 64%
  Total Cell Count: 213 and 107
[5]
  Population Apoptotic (%): 70% and 50%
  Population Fragmented Nuclei (%): 22% and 36%
  Population Healthy Nuclei (%): 62% and 49%
  Population Hoechst High Intensity Objects (%): 2% and 3%
  Population Membrane Permeable-Phenotype (%): 0% and 2%
  Population Mitochondria Different-Phenotype (%): 2% and 6%
  Population Mitotic Cells (%): 30% and 50%
  Population Normal (%): 97% and 96%
  Population Pyknosed Nuclei (%): 15% and 14%
  Population Tubulin-Different-Phenotype (%): 20% and 54%
  Total Cell Count: 137 and 101
[6]
  Population Apoptotic (%): 40% and 66%
  Population Fragmented Nuclei (%): 26% and 50%
  Population Healthy Nuclei (%): 58% and 39%
  Population Hoechst High Intensity Objects (%): 3%
  Population Membrane Permeable-Phenotype (%): 0% and 9%
  Population Mitochondria Different-Phenotype (%): 0% and 9%
  Population Mitotic Cells (%): 59% and 33%
  Population Normal (%): 96%
  Population Pyknosed Nuclei (%): 14% and 10%
  Population Tubulin-Different-Phenotype (%): 31% and 60%
  Total Cell Count: 227 and 114

## CN(C)C/C=C/C(=O)Nc1ccc(C(=O)N2CCCC(Nc3ncc(Cl)c(-c4c[nH]c5ccccc45)n3)C2)cc1 (stereo not drawn)
[1]
  Population Apoptotic (%): 48% and 46%
  Population Fragmented Nuclei (%): 15% and 21%
  Population Healthy Nuclei (%): 64% and 53%
  Population Hoechst High Intensity Objects (%): 2% and 6%
  Population Membrane Permeable-Phenotype (%): 2% and 3%
  Population Mitochondria Different-Phenotype (%): 11% and 13%
  Population Mitotic Cells (%): 51% and 53%
  Population Normal (%): 97% and 93%
  Population Pyknosed Nuclei (%): 19% and 25%
  Population Tubulin-Different-Phenotype (%): 40%
  Total Cell Count: 152 and 182
[2]
  Population Apoptotic (%): 59% and 48%
  Population Fragmented Nuclei (%): 18% and 23%
  Population Healthy Nuclei (%): 53% and 41%
  Population Hoechst High Intensity Objects (%): 4% and 8%
  Population Mitochondria Different-Phenotype (%): 37% and 19%
  Population Mitotic Cells (%): 40% and 51%
  Population Normal (%): 95% and 91%
  Population Pyknosed Nuclei (%): 27% and 35%
  Population Tubulin-Different-Phenotype (%): 77% and 58%
  Total Cell Count: 140 and 147
[3]
  Population Apoptotic (%): 68% and 37%
  Population Fragmented Nuclei (%): 25% and 26%
  Population Healthy Nuclei (%): 48% and 49%
  Population Hoechst High Intensity Objects (%): 7%
  Population Membrane Permeable-Phenotype (%): 2% and 10%
  Population Mitochondria Different-Phenotype (%): 7% and 10%
  Population Mitotic Cells (%): 31% and 62%
  Population Normal (%): 92%
  Population Pyknosed Nuclei (%): 26% and 23%
  Population Tubulin-Different-Phenotype (%): 40% and 54%
  Total Cell Count: 155 and 181
[4]
  Population Apoptotic (%): 65% and 47%
  Population Fragmented Nuclei (%): 13% and 30%
  Population Healthy Nuclei (%): 49% and 42%
  Population Hoechst High Intensity Objects (%): 2% and 6%
  Population Membrane Permeable-Phenotype (%): 0% and 5%
  Population Mitochondria Different-Phenotype (%): 52% and 35%
  Population Mitotic Cells (%): 34% and 52%
  Population Normal (%): 97% and 93%
  Population Pyknosed Nuclei (%): 37% and 27%
  Population Tubulin-Different-Phenotype (%): 84% and 72%
  Total Cell Count: 119 and 149
[5]
  Population Apoptotic (%): 63% and 60%
  Population Fragmented Nuclei (%): 33% and 35%
  Population Healthy Nuclei (%): 36% and 40%
  Population Hoechst High Intensity Objects (%): 10% and 8%
  Population Membrane Permeable-Phenotype (%): 2% and 8%
  Population Mitochondria Different-Phenotype (%): 20% and 25%
  Population Mitotic Cells (%): 36% and 40%
  Population Normal (%): 90% and 91%
  Population Pyknosed Nuclei (%): 30% and 24%
  Population Tubulin-Different-Phenotype (%): 48% and 68%
  Total Cell Count: 150 and 158
[6]
  Population Apoptotic (%): 77% and 68%
  Population Fragmented Nuclei (%): 28% and 27%
  Population Healthy Nuclei (%): 20% and 41%
  Population Hoechst High Intensity Objects (%): 14% and 13%
  Population Membrane Permeable-Phenotype (%): 0% and 17%
  Population Mitochondria Different-Phenotype (%): 55% and 29%
  Population Mitotic Cells (%): 22% and 31%
  Population Normal (%): 85% and 86%
  Population Pyknosed Nuclei (%): 51% and 30%
  Population Tubulin-Different-Phenotype (%): 66% and 80%
  Total Cell Count: 103 and 130
